High-throughput results (PubChem BioAssay)
C2C12 statin: suppressors of simvastatin-induced myotoxicity in C2C12 myotubes; 330,000 tested, 0.78% active; ATP luminescence, 48 h; scaled: DMSO 0, geranylgeraniol control 100; rescue of ATP level, % at 7.49 µM;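 active = mean ATP rescue above about 67%, or every replicate alone reaching that limit, limit read from the data, passing the limit was not always enough; inconclusive = no clear call, values can overlap the other calls; inactive = mean under the limit and some replicate under it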;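 also: myotubes were challenged with 10 µM simvastatin during compound exposure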
Efflux pump mplx: antifungal efflux pump inhibition, Nile Red retention; S. cerevisiae Candida pump triplex; inhibition, % at 10 µM; 330,000 tested, 0.44% active;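 active = plate passing quality check with inhibition over a set limit, or well fluorescence over plate mean plus 4 SD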;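 also: Nile Red retained in pooled yeast measured as flow cytometry median fluorescence; higher means more Nile Red kept so more efflux inhibition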
Cneo AK release: Cryptococcus neoformans lysis via adenylate kinase release; 360,000 tested, 0.2% active; C. neoformans lysis, adenylate kinase release luminescence, 4 h; normalised: neutral wells 0, clomiphene wells 100; AID 651654; lysis activity, % at 15 µM;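 active = mean lysis activity across replicates of at least 80%, whatever share of replicates individually reach that level; inactive = mean lysis activity below 80%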
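Assay system: C. neoformans cells. Amount: yeast cell density of 5 × 10^6 cells/mL. Technique: AK luminescence. Buffer or medium: YPD. Times: static 4 h at 37 °C with compound, 1 h detection. Dosing: single-point compound dose. Read-out: lysis from increased AK signal.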
SUMO Mot1 rescue: SUMOylation pathway inhibition by Mot1-301 growth rescue; S. cerevisiae Mot1-301 growth rescue, ATP luminescence, 38.5C; percent above DMSO median, 100 means doubled; 320,000 tested, 1% active; growth rescue, % at 18.8 µM;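 active = every valid replicate shows activation above 250% relative to neutral control wells; inactive = the rest, any valid replicate at or below 250%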
Numbers stand for hits; i = inactive; ? = inconclusive; nt = no result given; + = active, no number. Sampled rows, rich in hits. Any-hit rate of the full collection: about 1.8%.

SMILES	C2C12 statin	Efflux pump mplx	Cneo AK release	SUMO Mot1 rescue
COCc1ccc(CN2CCC(n3nccc3NC(=O)C(OC)c3ccccc3)CC2)o1 (stereo not given)	nt	i	i	i
NCc1ccccc1COc1ccccc1	nt	i	i	i
Cc1ccc(NC(=O)C2CC(=O)N(Cc3ccccc3)C2)cc1S(=O)(=O)N1CCCCCC1 (stereo not given)	nt	i	nt	i
CCn1c(=O)c2cc(C(=O)Nc3ccc(OC)cc3OC)sc2c2ccccc21	nt	i	nt	+
COc1ccc(S(=O)(=O)NCc2csc(C)n2)cc1	142	i	nt	nt
O=C(COc1ccccc1)NC1CCS(=O)(=O)C1 (stereo not given)	i	i	i	i
Cc1nc(NC(=S)NC(=O)c2cncc(Br)c2)ccc1Br	102	i	i	i
C[C@@H]1CCCCO[C@@H](CN(C)Cc2ccncc2)[C@@H](C)CN([C@@H](C)CO)C(=O)c2cc(NC(=O)c3ccncc3)ccc2O1	nt	nt	88.9	nt
C(=C\c1ccco1)/C1=NN(c2ccccc2)C(c2ccco2)C1 (stereo not given)	nt	1.4	nt	i
NC(=O)[C@H]1CC2(CC(c3cccc(NC(=O)CC(c4ccccc4)c4ccccc4)c3)=NO2)CN1C(=O)CC(c1ccccc1)c1ccccc1 (stereo not given in full)	nt	i	i	355
OC[C@@H]1Nc2ccc(-c3ccccc3)cc2[C@H]2[C@@H]1CCN2Cc1ccc(F)cc1	i	nt	i	nt
COc1ccc2c(c1OC)C(=O)N(c1ccccn1)C2	101	i	i	nt
COCCn1c(SCC(=O)Nc2ccc(Cl)cn2)nnc1-c1ccncc1	nt	i	nt	i
C[C@H](CO)N1C[C@H](C)[C@@H](CN(C)C(=O)NC2CCCCC2)Oc2ccc(NC(=O)CCCCCC(=O)Nc3ccccc3N)cc2CC1=O	i	nt	i	nt
COc1cccc(C(=O)O[C@H]2[C@H](C)NS(=O)(=O)[C@H]3C[C@@H]4C=C[C@]23O4)c1	i	i	i	i
CCN(CC(=O)NC1CCS(=O)(=O)C1)S(=O)(=O)c1ccc2ccccc2c1 (stereo not given)	nt	i	i	i
Cc1nc(C(F)(F)F)ccc1C(=O)NCC(O)c1ccccc1 (stereo not given)	i	i	i	i
COCCn1c(C)cc(C(=O)COC(=O)c2cncc(Br)c2)c1C	98	i	i	i
CC1=CCn2c(=O)c3ccccc3c(=O)n2C1	125	i	i	i
CCOc1ccc(-c2cc(N)n(S(=O)(=O)c3ccc(OC)c(OC)c3)n2)cc1	i	i	i	i
Cc1csc(NC(=O)CSc2nnc(CCNC(=O)c3cccs3)n2C)n1	98	i	i	i
COc1ccc2oc(C(=O)Nc3nc4ccccc4[nH]3)c(C)c2c1	i	i	i	i
Cc1cc(C(=O)Nc2cccc3c2O[C@@H](CN(C)S(=O)(=O)c2cccs2)[C@H](C)CN([C@H](C)CO)C3=O)n(C)n1	i	nt	i	nt
N#Cc1ccccc1OCC(=O)OCCCOC(=O)COc1ccccc1C#N	i	i	i	300
Cc1ccc(S(=O)(=O)Nc2ccc3c(c2)C(=O)N([C@@H](C)CO)C[C@@H](C)[C@H](CN(C)Cc2ccc(Cl)c(Cl)c2)O3)cc1	95	nt	i	nt
SMILES	C2C12 statin	Efflux pump mplx	Cneo AK release	SUMO Mot1 rescue
Cc1ccc(CNC(=O)C2CC(=O)N(C3CCCCCC3)C2)cc1 (stereo not given)	i	i	nt	i
CCOc1ccc2nc(N3CCCC(C(=O)N4CCN(CC)CC4)C3)sc2c1 (stereo not given)	116.3	i	i	i
Nc1nc2ccc(-c3nc4ccccc4o3)cc2s1	75	i	i	i
CCOc1ccc(N2C(=O)CSC23CCCCC3)cc1	96	i	i	i
CCOCc1cc(C)[nH]c(=O)c1C#N	99	i	i	i
COc1ccc(C#Cc2ccc3c(c2)O[C@H](CN(C)C(=O)Nc2cccc(OC)c2)[C@@H](C)CN([C@H](C)CO)S3(=O)=O)cc1	?	nt	i	nt
Cn1nccc1C(=O)Nc1ccc(S(=O)(=O)N2CCCC2)cc1	i	i	i	i
CC(C)c1nnc(-c2ccc(Cl)cc2)c(N(C)C)n1	i	i	i	nt
COC(=O)c1cc(NC(=O)CSc2nnc(CN3CCOCC3)n2C)ccc1Cl	i	i	i	i
O=C(CSc1nc2cc([N+](=O)[O-])ccc2n1-c1ccccc1)NCc1ccc2c(c1)OCO2	nt	i	nt	i
CN=C1c2ccccc2CN1c1cccc(C(=O)OC)c1	100	i	i	i
COc1cc(/C=N/NS(=O)(=O)c2ccc3ccccc3c2)ccc1OCc1ccc(C(=O)O)cc1	i	i	i	i
O=C(N1CCCCC1)N1CCN(S(=O)(=O)c2cccc([N+](=O)[O-])c2)CC1	i	i	i	i
COc1ccc(-n2c(=O)c3c(C)c(C)sc3n(Cc3ccc(F)cc3)c2=O)c(OC)c1	i	i	nt	i
O=C(NCc1ccco1)C1Cc2ccccc2CN1S(=O)(=O)c1ccccc1F (stereo not given)	67	i	i	i
Cc1cccc(NCCNc2cccc(C)c2)c1	113	i	i	i
CCOC(=O)/C(=N\Nc1ccc(Br)cc1)N1CC(C)OC(C)C1 (stereo not given)	nt	i	i	428
C#CCOCCOCCOCCNc1nc(N2CCOCC2)nc(N2CCN(C(=O)CCCCCCCCCCNC(=O)[C@@H]([C@H](C)CC)n3cc(CCCCCN)nn3)CC2)n1	99	i	i	i
O=C([C@H]1[C@H](CO)[C@H]2Cn3c(cccc3=O)[C@@H]1N2Cc1cccc(Cl)c1)N1CCOCC1	i	nt	90.0	nt
COCc1c(Br)c(C)[nH]c(=O)c1C#N	i	i	i	i
CCOC(=O)c1cnc2c(OC)cccc2c1N1CCN(c2ccccn2)CC1	i	i	i	i
COc1ccc(S(N)(=O)=O)cc1-c1nnc2c3ccccc3c(C)nn12	i	i	i	304
COc1ccc(CNC(=O)Cn2nc(Cc3cccnc3)c3ccccc3c2=O)cc1	i	i	i	439
CCCNC(=O)N1[C@H](CO)[C@@H](c2ccc(C3=CCCC3)cc2)[C@@H]1CN(C)C(C)=O	i	nt	87	nt
COc1ccc(C(=O)C2CCCN(Cc3ccc(NC(C)=O)cc3)C2)cc1OC (stereo not given)	i	i	i	i
C[C@H](CO)N1C[C@H](C)[C@H](CN(C)Cc2ccc(C(F)(F)F)cc2)Oc2ccc(NC(=O)Nc3ccc4c(c3)OCO4)cc2CC1=O	i	nt	i	nt
